CHRM5 antagonist: human M5 muscarinic receptor antagonists, primary screen, CHO cells, Fluo-8 calcium fluorescence; CHO-hM5 cells, ACh EC80; 0.59% of 360,000 active; inhibition, % at 3 µM; AID 624040, 2012;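 active = inhibition above a per-plate cutoff, the mean of that plate's test compounds plus 3 SD, cut at about 27% in these data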;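 note: 0% = acetylcholine EC80 with DMSO and 100% = DMSO without agonist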
M4 PAM: human M4 muscarinic receptor positive allosteric modulators, primary screen, CHO-K1 cells, Fluo-8 calcium fluorescence; Muscarinic acetylcholine receptor M4 (Homo sapiens), P08173; CHO-K1 hM4/Gqi5, ACh EC20; 0% = ACh EC20, 100% = maximal ACh; activation, % at 3 µM; 0.4% of 360,000 active;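 active = activation above its plate's cutoff, the mean activation of sample wells plus 3 SD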
Target sequence (P08173 whole entry, looked up): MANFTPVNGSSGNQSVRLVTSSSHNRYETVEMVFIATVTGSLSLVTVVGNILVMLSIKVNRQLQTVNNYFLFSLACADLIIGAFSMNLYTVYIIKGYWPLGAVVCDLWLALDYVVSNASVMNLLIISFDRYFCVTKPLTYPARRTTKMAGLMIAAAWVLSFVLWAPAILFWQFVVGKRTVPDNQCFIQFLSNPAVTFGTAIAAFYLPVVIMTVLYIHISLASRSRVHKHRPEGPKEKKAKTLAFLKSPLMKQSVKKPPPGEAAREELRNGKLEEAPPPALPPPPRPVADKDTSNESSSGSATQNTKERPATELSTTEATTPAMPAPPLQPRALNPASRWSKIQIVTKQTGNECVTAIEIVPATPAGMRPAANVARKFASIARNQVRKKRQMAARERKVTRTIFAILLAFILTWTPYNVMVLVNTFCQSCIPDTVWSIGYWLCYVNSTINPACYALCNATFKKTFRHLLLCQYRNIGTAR
CHRM4 antagonist: human M4 muscarinic receptor antagonists, primary screen, CHO cells, Fluo-8 calcium fluorescence; CHO-hM4 cells, ACh EC80; inhibition, % at 3 µM; 0.73% of 360,000 active; Muscarinic acetylcholine receptor M4 (Homo sapiens), P08173; AID 624125, 2012;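 active = inhibition above its plate's cutoff, the mean inhibition of sample wells plus 3 SD, cut at about 27% in these data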;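 note: 0% = acetylcholine EC80 with DMSO and 100% = DMSO without agonist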
M4 ag: human M4 muscarinic receptor agonists, primary screen, CHO-K1 cells, Fluo-8 calcium fluorescence; Muscarinic acetylcholine receptor M4 (Homo sapiens), P08173; CHO-K1 hM4/Gqi5; vehicle 0%, full acetylcholine response 100%; activation, % at 3 µM; 0.14% of 360,000 active; AID 624127, 2012;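 active = activation above the run mean over all test wells plus 3 SD, cut at about 32% in these data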;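 note: peak over basal fluorescence ratio per well then scaled between controls; 0% = DMSO wells and 100% = acetylcholine at EC100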
CHRM5 PAM: human M5 muscarinic receptor positive allosteric modulators, primary screen, CHO-K1 cells, Fluo-8 calcium fluorescence; Muscarinic acetylcholine receptor M5 (Homo sapiens), P08912; CHO-K1 hM5, ACh EC20 PAM; 0% = ACh EC20, 100% = ACh EC100; activation, % at 3 µM; AID 624038, 2012; 0.3% of 360,000 active;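 active = activation above the run cutoff, the mean activation of all test compounds plus 3 SD, cut at about 18% in these data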
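system = human M5 receptor in CHO-K1 cells | reagent = EC20 acetylcholine as agonist stimulus | compound dosing = single-point, 3 µM nominal | incubation = Fluo-8 loading 80 min at 37 °C plus 30 min room temperature | detection = Fluo-8 calcium dye fluorescence, kinetic read | benchmarks = low control EC20 acetylcholine (0%), high control EC100 acetylcholine (100%)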
CHRM5 agonist: human M5 muscarinic receptor agonists, primary screen, CHO-K1 cells, Fluo-8 calcium fluorescence. CHO-K1 hM5 cells; 0% DMSO wells, 100% maximal acetylcholine response. activation, % at 3 µM. 0.19% of 360,000 active;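 active = activation above the run's mean over test compounds plus 3 SD, cut at about 23% in these data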;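 note: signal is peak over basal fluorescence ratio across the kinetic read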
* hit, by the source's call. Hits are enriched below; roughly 1.9% of the tested compounds scored in any of these assays.

SMILES	CHRM5 antagonist	M4 PAM	CHRM4 antagonist	M4 ag	CHRM5 PAM	CHRM5 agonist
COc1cccc(C(=O)NCCSCc2c(F)cccc2Cl)c1	-3	-2	-12	6	10	-13
CNc1ccc(C(=O)OCC(=O)NCc2ccc3c(c2)OCO3)cc1[N+](=O)[O-]	2	-1	3	2	-4	1
Cc1cc2c(cc1C)-c1nnnn1C(N1CCCC1)C(=O)N2 (stereo not drawn)	-1	0	-11	2	3	-5
CCN1CCN(c2ncnc3scc(-c4ccc(C)c(C)c4)c23)CC1	46*	-16	27*	1	-18	-8
O=C1Nc2ccc(Br)cc2C12NNc1ccccc1O2 (stereo not drawn)	31*	-6	21	24	-13	22
CC(=O)c1ccc(O)c(CSC2=NCCS2)c1	-4	8	-5	3	11	2
CCN(C(=O)COC(=O)c1c(C)c(-c2ccccc2)nc2ccccc12)C1CCS(=O)(=O)C1 (stereo not drawn)	-2	-7	5	7	-2	25*
O=C(COC(=O)c1cc(Cl)ccc1O)NCC1CCCO1 (stereo not drawn)	2	3	-2	0	1	1
O=C(COc1ccccc1)NC1CCCCC1	3	10	0	1	-3	-1
Cc1n[nH]c(C)c1Cc1c(F)cccc1Cl	26	2	-2	4	28*	-10
COC(=O)c1c(-c2ccc(N(C)C)cc2)oc2c1C(OC)CCC2 (stereo not drawn)	-8	4	-3	0	8	0
O=C(O)C1Nc2c(C(F)(F)F)ccc(Cl)c2C2C=CCC12 (stereo not drawn)	-9	1	-29	2	19*	-2
C=CCC[C@@H](Cc1ccc(F)cc1)C(=O)OC[C@@H]1CCCN1C(=O)[C@@H](CC=C)CC(=O)N[C@@H](CO)Cc1ccccc1	11	-4	6	4	-7	-2
O=C(O)C1=CC2C=C(Cl)C=CC2OC1=O (stereo not drawn)	5	2	-3	-1	5	1
Clc1ccc(-c2nnc(CSc3nnc(-c4cccs4)n3Cc3ccccc3)o2)cc1	29*	-17	30*	12	-19	-2
Cc1nn(-c2ccccc2)c(C)c1NC(=O)COC(=O)c1cc(Br)ccc1O	22	-3	31*	20	-24	5
Cc1cccc(C(=O)Nc2ccc(C(=O)/C=C/c3ccncc3)cc2)c1	2	-13	33*	17	7	4
CC1N=C(SCC(=O)c2ccc(F)cc2)N2C(C)N=C(SCC(=O)c3ccc(F)cc3)N12 (stereo not drawn)	2	-3	11	0	-6	0
N/C(=N\OC(=O)Nc1cccc(C(F)(F)F)c1)c1ccno1	27*	-7	10	7	-17	0
O=C(Nc1ccc(N2CCN(C(=O)c3ccco3)CC2)c(Cl)c1)c1cc2ccccc2o1	30*	-16	51*	18	-23	2
CCOC(=O)c1c(C)[nH]c(C)c1C(=O)CSc1nc2ccccc2[nH]1	2	-14	10	9	-6	2
Cn1c(CC(=O)Nc2ccc(Cl)c(Cl)c2)n[nH]c1=S	-1	10	0	4	12	4
O=C1/C(=C\c2c(NCCOCCO)nc3ccccn3c2=O)SC(=S)N1Cc1ccco1	19	-12	24	19	-10	60*
Cn1nc(C(=O)Nc2cccnc2)c2ccccc2c1=O	-4	1	-6	1	-3	0
COc1ccc(S(=O)(=O)N2CCC(C(=O)NC3CCCCC3)CC2)cc1C	-4	3	9	1	8	-3
SMILES	CHRM5 antagonist	M4 PAM	CHRM4 antagonist	M4 ag	CHRM5 PAM	CHRM5 agonist
CCCc1ccc2oc(C(=O)N(Cc3nccn3C)C(C)C)c(C)c2c1	-1	17*	-28	2	10	-2
CC(C)[C@H](NC(=O)OCc1ccccc1)C(=O)OCC(=O)NC1CCCCC1	0	1	0	1	-3	-4
CC(C)(C)c1ccccc1NC(=O)N1CCNC(=O)C1CC(=O)Nc1ccc(F)cc1 (stereo not drawn)	-7	4	-15	0	6	-3
CNc1nc(NCCOc2ccccc2Cl)c2sccc2n1	10	-10	-7	30	-13	11
CC(=O)N1CCN(C(=O)COc2ccc(N(C)S(=O)(=O)c3cccs3)cc2)CC1	-1	18	-22	2	20*	-1
COc1cc(C)c(C)cc1S(=O)(=O)NC1CC(C)(C)NC(C)(C)C1	-3	-5	-1	0	6	0
Cc1ccc(NC(=O)c2ccc(OCC3CCCO3)cc2)cc1Cl (stereo not drawn)	1	-9	3	5	-6	1
Cc1ccc2nc(C(C)(C)C)c(Cc3cccc(Cl)c3)n2c1	20	-15	27*	-2	-22	-8
CC(C)N(C(=O)C(=O)c1cccn1-c1ccccc1C#N)C(C)C	-14	17*	1	1	16	-2
CC(C)n1c(/N=C/c2ccccc2O)nc2ccccc21	-9	0	-8	1	21*	0
COc1ccc(C2=NS(=O)(=O)N(C)C(C(=O)N3CCOCC3)=C2)cc1	6	-8	0	5	-6	3
COc1ccc(C(=O)Oc2ccc3ccc(=O)oc3c2)cc1	2	3	-16	8	-4	-2
Cc1cc(/C=C2/SC(=S)N(c3cccc(Cl)c3)C2=O)c(C)n1-c1cccnc1	26	-10	34*	16	-19	12
COc1cccc(OC)c1OCCCc1c(C)n[nH]c1C	-11	29*	4	1	2	1
CCOC1=C2[C@H](c3ccc(CC)cc3)N(S(=O)(=O)c3ccc(C)cc3)C[C@H]2C(C#N)(C#N)C(C#N)(C#N)C1	2	-4	14	-1	3	-2

Source: PubChem (The Scripps Research Institute Molecular Screening Center)
